Results as given in ChEMBL document CHEMBL1135883, “A comprehensive study of the active site residues of DT-diaphorase: rational design of benzimidazolediones as DT-diaphorase substrates” (J Med Chem, 2002).

Columns and labels:
[1] = biological target: NAD(P)H dehydrogenase [quinone] 1 (Homo sapiens) (UniProt P15559); assay: Evaluated for the kinetic parameter (Kcat) using recombinant DT-Diaphorase, value calculated from Lineweaver-Burke plot
Procedure, shortened: (§1)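 Recombinant human DT-diaphorase (1.4 × 10^-9 M final) with NADH (0.3 mM final) and quinone substrate (1.3 × 10^-6 to 6.7 × 10^-5 M final; 4.0 mM DMSO stock) in 0.05 M Tris pH 7.4. Anaerobic Thunberg cuvettes, argon-purged 20 min, 30 °C. Initial rates from 336 nm absorbance over 10 min. Δε from absorbance before and after complete reduction. kcat and Km from Lineweaver–Burke plot.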

[2] = biological target: NAD(P)H dehydrogenase [quinone] 1 (Homo sapiens) (UniProt P15559); assay: The ratio Kcat/Km provides the apparent second-order rate constant of the enzymatic transformation DT-Diaphorase; procedure, shortened: as §1
[3] = biological target: NAD(P)H dehydrogenase [quinone] 1 (Homo sapiens) (UniProt P15559); assay: Ratio Kcat/Km provides the apparent second-order rate constant of the enzymatic transformation of DT-Diaphorase; procedure, shortened: as §1

NAD(P)H dehydrogenase [quinone] 1 (Homo sapiens), sequence (P15559 whole entry): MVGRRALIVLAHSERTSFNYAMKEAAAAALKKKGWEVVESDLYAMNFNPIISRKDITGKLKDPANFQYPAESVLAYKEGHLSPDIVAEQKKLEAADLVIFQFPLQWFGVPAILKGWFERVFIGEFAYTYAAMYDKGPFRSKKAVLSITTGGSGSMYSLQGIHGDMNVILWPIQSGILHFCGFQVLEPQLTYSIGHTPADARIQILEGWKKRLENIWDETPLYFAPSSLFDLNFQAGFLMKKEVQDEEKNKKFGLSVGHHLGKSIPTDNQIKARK

Row | SMILES | k cat [1] [s⁻¹] | k cat/Km [2] [M⁻¹ s⁻¹] | k cat/Km [3] [M⁻¹ s⁻¹]
1 | COCC(=O)O[C@@H]1CCn2c1nc1c2C(=O)C(C)=C(NC(C)=O)C1=O | 4.84 | 40000 | 
2 | O=C1c2nc3n(c2C(=O)c2c1nc1n2CCC1)CCC3 | 3.81 | 118000 | 
3 | CC1=C(N2CC2)C(=O)c2nc3n(c2C1=O)CC[C@@H]3N | 2.64 |  | 1.39e+06
4 | CC1=C(N2CC2)C(=O)c2nc3n(c2C1=O)CC[C@H]3NC(=O)N(C)C | 9.56 |  | 2.13e+06
5 | CC(=O)NC1=C(C)C(=O)c2c(nc3n2CC[C@H]3OC(C)=O)C1=O | 3.81 |  | 154000
6 | CC1=C(N2CC2)C(=O)c2nc3n(c2C1=O)CC[C@@H]3NC(=O)N(C)C | 3.96 |  | 940000
7 | CC1=C(N2CC2)C(=O)c2nc3n(c2C1=O)CC[C@H]3N | 3.26 |  | 640000
8 | CC(=O)N[C@H]1CCn2c1nc1c2C(=O)C(C)=C(N2CC2)C1=O | 1.87 |  | 520000
9 | CC1=C(N2CC2)C(=O)c2nc3n(c2C1=O)CCC[C@@H]3N | 2.97 | 188000 | 
10 | CC1=C(N2CC2)C(=O)c2nc3n(c2C1=O)CCC[C@H]3N | 4.92 |  | 106000
11 | O=C1c2nc3n(c2C(=O)c2c1nc1n2CCCC1)CCCC3 | 3.74 |  | 1.45e+06
12 | CC(=O)N[C@@H]1CCn2c1nc1c2C(=O)C(C)=C(N2CC2)C1=O | 1.47 | 920000 | 
13 | CC1=C(N2CC2)C(=O)c2nc3n(c2C1=O)CC[C@@H]3NC(N)=O | 2.4 | 1.2e+06 | 
14 | COCC(=O)O[C@H]1CCn2c1nc1c2C(=O)C(C)=C(NC(C)=O)C1=O | 1.74 |  | 69000
15 | CC(=O)NC1=C(C)C(=O)c2c(nc3n2CC[C@@H]3OC(C)=O)C1=O | 3.85 |  | 472000
16 | CC1=C(N2CC2)C(=O)c2nc3n(c2C1=O)CC[C@H]3NC(N)=O | 2.7 |  | 890000
